Experimental data pooled from the literature.
Cell line: DU-145
Read-out: cell growth or viability

| Structure (SMILES) | method | time | IC50 [µM] |
| --- | --- | --- | --- |
| C[C@@H]1C[C@H](c2cccc(F)c2)c2c(cc3ccccn23)C(=O)O1 (racemic) | resazurin | 72 h | > 100 |
| Cc1ccc(S(=O)(=O)OCC(=O)Nc2ccc(C(=O)O)c(O)c2)cc1 | – | – | 75 |
| C[C@H]1O[C@@H](n2cc(F)c(=O)[nH]c2=O)[C@H](O)[C@@H]1O | CCK-8 | 48 h | > 50 |
| COc1cc(C(=O)c2csc(-c3ccccc3)n2)cc(OC)c1OC | SRB | 96 h | 0.071 |
| COc1cc([C@H]2C[C@@H](C)OC(=O)c3cc4ccccn4c32)cc(OC)c1OC (racemic) | resazurin | 72 h | 36.9 |
| Cn1cc(C(c2ccc(/C=C/C(=O)O)s2)c2cn(C)c3ccccc23)c2ccccc21 | MTT | 48 h | 46 |
| CCc1c2c(nc3ccc(OC(=O)N4CCC(N5CCCCC5)CC4)cc13)-c1cc3c(c(=O)n1C2)COC(=O)[C@]3(O)CC | SRB | 72 h | 9.3 |
| O=c1ccn(Cc2cn(-c3c4ccccc4nc4ccccc34)nn2)c(=O)[nH]1 | MTT | – | 59.3 |
| Cc1ccccc1-c1ccc(Cn2cccc(O)c2=S)cc1 | MTS | – | 13.6 |
| O=C(O)c1ccc(C(c2c[nH]c3ccccc23)c2c[nH]c3ccccc23)cc1 | MTT | 48 h | > 100 |
| C[C@@H]1C[C@H](c2ccc(Br)cc2)c2c(cc3ccccn23)C(=O)O1 (racemic) | resazurin | 72 h | 34.4 |
| C[C@H]1[C@@H](O)O[C@@H]2O[C@@]3(C)CC[C@H]4[C@H](C)CC[C@@H]1[C@@]24OO3 | CCK-8 | 48 h | > 50 |
| COC1=CC(=O)N(C(=O)[C@@H](CCC(Cl)(Cl)Cl)NC(=O)C(C)(C)C)[C@@H]1CCC(Cl)(Cl)Cl | resazurin | 72 h | 20 |
| Cn1cc(C(c2cccc(/C=C/C(=O)O)c2)c2cn(C)c3ccccc23)c2ccccc21 | MTT | 48 h | > 100 |
| COc1cccc([C@@H]2C[C@@H](C)OC(=O)c3cc4ccccn4c32)c1 (racemic) | resazurin | 72 h | > 100 |
| O=C(O)C(c1c[nH]c2ccccc12)c1c[nH]c2ccccc12 | MTT | 48 h | > 100 |
| COc1cc(Nc2nccc(-c3cnn4nc(OC)ccc34)n2)cc(C(F)(F)F)c1 | ATP luminescence | – | 0.38 |
| Oc1ccc(C(c2c[nH]c3ccccc23)c2c[nH]c3ccccc23)cc1 | MTT | 48 h | 48 |
| C[C@@H]1C[C@H](c2ccccc2)c2c(cc3ccccn23)C(=O)O1 (racemic) | resazurin | 72 h | > 100 |
| Cc1ccc2c(c1)c(C(c1ccc(/C=C/C(=O)O)s1)c1cn(C(C)C)c3ccc(C)cc13)cn2C(C)C | MTT | 48 h | > 100 |
| Cc1cc(=O)[nH]c(=O)n1Cc1cn(-c2c3ccccc3nc3ccccc23)nn1 | MTT | – | 26.1 |
| C[C@@H]1C[C@H](c2cccc(Cl)c2)c2c(cc3ccccn23)C(=O)O1 (racemic) | resazurin | 72 h | 54.7 |
